Laboratory results from ChEMBL document CHEMBL1126625, “7-Azetidinylquinolones as antibacterial agents. Synthesis and structure-activity relationships” (J Med Chem, 1993).
≈ marks a conversion by molar mass, not a printed value.

What was measured:
Mus musculus [1] = experiment: Blood level after oral administration in mice (50 mg/kg) was determined (area under the concentration-time curve recorded at 0.5, 1, 2, and 4 hour after dosing); type: ADME, organism-based; design: dose 50 mg/kg, time < 4 hr, route oral; details: in vivo
Method in brief: (§1)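 Single oral dose of 50 mg/kg to mice. Blood taken from groups of six mice at 0.5, 1, 2 and 4 h after dosing. Serum levels measured by disk agar diffusion bioassay with Bacillus subtilis ATCC 6633 on Seed Agar, plates incubated 18 h at 37 °C, giving total activity in serum. AUC 0-4 h expressed as μg/mL […].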

Bacillus cereus = experiment: Minimum inhibitory concentration (MIC) preventing growth of Bacillus cereus; type: functional
Bacillus subtilis = experiment: Minimum inhibitory concentration (MIC) preventing growth of Bacillus subtilis; type: functional
Escherichia coli [2] = experiment: Minimum inhibitory concentration (MIC)preventing growth of Escherichia coli; type: functional
Escherichia coli [3] = experiment: Efficacy on systemic infections after oral administration in mice was determined against Escherichia coli HM-42; type: functional
Method in brief: (§2)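 Mouse protection test using 4 groups of 10 mice. Mice were infected intraperitoneally with a bacterial suspension slightly above LD100. A single oral dose was given immediately after infection, with four doses, one per group, chosen from in vitro activity. Survival was scored after one week, and ED50 (total mg/kg protecting 50% of mice) was interpolated from group survival rates.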

Klebsiella pneumoniae = experiment: Minimum inhibitory concentration (MIC)preventing growth of Klebsiella pneumoniae; type: functional
Morganella morganii = experiment: Minimum inhibitory concentration (MIC) preventing growth of Morganella morganii; type: functional
Pseudomonas aeruginosa [4] = experiment: Efficacy on systemic infections after oral administration in mice was determined against Pseudomonas aeruginosa HS-116; type: functional; method in brief: as §2
Proteus vulgaris = experiment: Minimum inhibitory concentration (MIC) preventing growth of Proteus vulgaris; type: functional
[5] = test system: Staphylococcus epidermidis; experiment: Minimum inhibitory concentration (MIC) preventing growth of Staphylococcus epidermidis; type: functional
Staphylococcus aureus [6] = experiment: Minimum inhibitory concentration (MIC) preventing growth of […]; type: functional
Staphylococcus aureus [7] = experiment: Efficacy on systemic infections after oral administration in mice was determined against […] HS-93; type: functional; method in brief: as §2
Enterococcus faecalis = experiment: Minimum inhibitory concentration (MIC) preventing growth of Streptococcus faecalis ATCC 10541; type: functional
Enterobacter cloacae = experiment: Minimum inhibitory concentration (MIC)preventing growth of Enterobacter cloacae; type: functional
Pseudomonas aeruginosa [8] = experiment: Minimum inhibitory concentration (MIC)preventing growth of Pseudomonas aeruginosa; type: functional
Mus musculus [9] = experiment: Blood level after oral administration in mice (50 mg/kg) was determined by bioassay procedure and represent total activity present in the serum; type: ADME, organism-based; details: in vivo; method in brief: as §1

Row | Structure (SMILES) | AUC (Mus musculus [1]) [µg·h/mL] | MIC (Bacillus cereus) [µg/mL] | MIC (Bacillus subtilis) [µg/mL] | MIC (Escherichia coli [2]) [µg/mL] | MIC (Klebsiella pneumoniae) [µg/mL] | MIC (Morganella morganii) [µg/mL] | MIC (Proteus vulgaris) [µg/mL] | MIC [5] [µg/mL] | MIC (Staphylococcus aureus [6]) [µg/mL] | MIC (Enterococcus faecalis) [µg/mL] | MIC (Enterobacter cloacae) [µg/mL] | MIC (Pseudomonas aeruginosa [8]) [µg/mL] | AUC (Mus musculus [9]) [µg·h/mL] | ED50 (Escherichia coli [3]) [mg/kg] | ED50 (Pseudomonas aeruginosa [4]) [mg/kg] | ED50 (Staphylococcus aureus [7]) [mg/kg]
1 | CNC1(C)CN(c2c(F)cc3c(=O)c(C(=O)O)cn(C4CC4)c3c2F)C1 | 15.8 | 0.5 (≈ 1.38 µM) | 0.12 (≈ 0.33 µM) | 0.12 (≈ 0.33 µM) | 0.12 (≈ 0.33 µM) | 0.12 (≈ 0.33 µM) | 1 (≈ 2.75 µM) | 0.5 (≈ 1.38 µM) | 0.5 (≈ 1.38 µM) | 1 (≈ 2.75 µM) | 0.12 (≈ 0.33 µM) | 2 (≈ 5.5 µM) | – | 1.4 | 27.2 | 15
2 | CC1(N)CN(c2nc3c(cc2F)c(=O)c(C(=O)O)cn3-c2ccc(F)cc2)C1 | – | 0.25 (≈ 0.647 µM) | 0.06 (≈ 0.155 µM) | 0.06 (≈ 0.155 µM) | 0.06 (≈ 0.155 µM) | 0.12 (≈ 0.311 µM) | 1 (≈ 2.59 µM) | 0.25 (≈ 0.647 µM) | 0.25 (≈ 0.647 µM) | 4 (≈ 10.4 µM) | 0.06 (≈ 0.155 µM) | 2 (≈ 5.18 µM) | 33 | 1.3 | 82.7 | 7.5
3 | CCNCC1CN(c2c(F)cc3c(=O)c(C(=O)O)cn(C4CC4)c3c2F)C1 | – | 0.5 (≈ 1.32 µM) | 0.06 (≈ 0.159 µM) | 0.25 (≈ 0.662 µM) | 0.06 (≈ 0.159 µM) | 0.25 (≈ 0.662 µM) | 1 (≈ 2.65 µM) | 0.25 (≈ 0.662 µM) | 0.5 (≈ 1.32 µM) | 0.5 (≈ 1.32 µM) | 0.25 (≈ 0.662 µM) | 4 (≈ 10.6 µM) | 14.1 | – | – | –
4 | NC1CN(c2c(F)cc3c(=O)c(C(=O)O)cn(C4CC4)c3c2Cl)C1 | – | 0.12 (≈ 0.341 µM) | 0.06 (≈ 0.171 µM) | 0.015 (≈ 0.0426 µM) | 0.06 (≈ 0.171 µM) | 0.015 (≈ 0.0426 µM) | 0.015 (≈ 0.0426 µM) | 0.12 (≈ 0.341 µM) | 0.12 (≈ 0.341 µM) | 0.12 (≈ 0.341 µM) | 0.015 (≈ 0.0426 µM) | 0.25 (≈ 0.711 µM) | 8.5 | 1.1 | 34 | 7.2
5 | O=C(O)c1cn(C2CC2)c2cc(N3CCNCC3)c(F)cc2c1=O [CIPROFLOXACIN] | – | 0.25 (≈ 0.754 µM) | 0.06 (≈ 0.181 µM) | – | 0.03 (≈ 0.0905 µM) | 0.06 (≈ 0.181 µM) | 0.06 (≈ 0.181 µM) | 0.5 (≈ 1.51 µM) | 0.25 (≈ 0.754 µM) | 0.5 (≈ 1.51 µM) | – | 0.12 (≈ 0.362 µM) | 2.3 | 3 | 70.3 | 45.1

Now from value to compound, other results behind:

Row | AUC (Mus musculus [1]) [µg·h/mL] | MIC (Bacillus cereus) [µg/mL] | MIC (Bacillus subtilis) [µg/mL] | MIC (Escherichia coli [2]) [µg/mL] | MIC (Klebsiella pneumoniae) [µg/mL] | MIC (Morganella morganii) [µg/mL] | MIC (Proteus vulgaris) [µg/mL] | MIC [5] [µg/mL] | MIC (Staphylococcus aureus [6]) [µg/mL] | MIC (Enterococcus faecalis) [µg/mL] | MIC (Enterobacter cloacae) [µg/mL] | MIC (Pseudomonas aeruginosa [8]) [µg/mL] | AUC (Mus musculus [9]) [µg·h/mL] | Structure (SMILES) | ED50 (Escherichia coli [3]) [mg/kg] | ED50 (Pseudomonas aeruginosa [4]) [mg/kg] | ED50 (Staphylococcus aureus [7]) [mg/kg]
6 | 38.2 | 0.25 (≈ 0.688 µM) | 0.015 (≈ 0.0413 µM) | 0.06 (≈ 0.165 µM) | 0.06 (≈ 0.165 µM) | 0.12 (≈ 0.33 µM) | 0.25 (≈ 0.688 µM) | 0.25 (≈ 0.688 µM) | 0.25 (≈ 0.688 µM) | 1 (≈ 2.75 µM) | 0.06 (≈ 0.165 µM) | 2 (≈ 5.5 µM) | – | CN(C)C1CN(c2c(F)cc3c(=O)c(C(=O)O)cn(C4CC4)c3c2F)C1 | 1.7 | 90.8 | 19.8
7 | – | 0.06 (≈ 0.137 µM) | 0.015 (≈ 0.0343 µM) | 0.015 (≈ 0.0343 µM) | 0.12 (≈ 0.274 µM) | 0.12 (≈ 0.274 µM) | 0.12 (≈ 0.274 µM) | 0.06 (≈ 0.137 µM) | 0.015 (≈ 0.0343 µM) | 0.12 (≈ 0.274 µM) | 0.12 (≈ 0.274 µM) | 0.25 (≈ 0.571 µM) | 15.3 | CNC1CN(c2c(F)cc3c(=O)c(C(=O)O)cn(-c4ccc(F)cc4F)c3c2Cl)C1 | 1.3 | 30 | 1.3
8 | 3 | 0.12 (≈ 0.378 µM) | 0.03 (≈ 0.0945 µM) | 0.03 (≈ 0.0945 µM) | 0.03 (≈ 0.0945 µM) | 0.03 (≈ 0.0945 µM) | 0.12 (≈ 0.378 µM) | 0.12 (≈ 0.378 µM) | 0.25 (≈ 0.788 µM) | 0.5 (≈ 1.58 µM) | 0.03 (≈ 0.0945 µM) | 0.25 (≈ 0.788 µM) | – | NC1CN(c2cc3c(cc2F)c(=O)c(C(=O)O)cn3C2CC2)C1 | 3.6 | 82.2 | 44
9 | – | 0.12 (≈ 0.346 µM) | 0.03 (≈ 0.0866 µM) | 0.03 (≈ 0.0866 µM) | 0.03 (≈ 0.0866 µM) | 0.06 (≈ 0.173 µM) | 0.25 (≈ 0.722 µM) | 0.25 (≈ 0.722 µM) | 0.25 (≈ 0.722 µM) | 1 (≈ 2.89 µM) | 0.06 (≈ 0.173 µM) | 1 (≈ 2.89 µM) | 22.9 | CNC1(C)CN(c2nc3c(cc2F)c(=O)c(C(=O)O)cn3C2CC2)C1 | 3 | 102 | 9.6
